PP1 counter = blocks human PP1-alpha phosphatase, a PP5 counter-screen; P62136; purified PP1alpha, OMFP fluorescence; inhibition, % at 6.7 µM; hit rate 0.9% among 320,000; AID 2235;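 active = inhibition above the mean inhibition of all tested compounds plus 3 SD, computed separately for each screening campaign, cut at about 15% in these data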
HNF4A DNA FP = change in binding of human HNF4 alpha to DNA; P41235; activity change, % at 10 µM; hit rate 0.3% among 360,000; HNF4a-FITC DNA binding, fluorescence polarization, 1 h; AID 1224865; in the data active = activity change above about 30%, passing the limit was not always enough
TPT1 inh = blocks Candida albicans tRNA 2'-phosphotransferase | recombinant caTPT1, FP RNA substrate dephosphorylation | inhibition, % at 5 µM | hit rate 0.81% among 300,000;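 active = inhibition above the mean of all tested compounds plus 3 SD, set per screening campaign, cut at about 24% in these data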
NadD inh = inhibitors of Staphylococcus aureus NadD; purified NadD enzyme, colorimetric absorbance read-out; inhibition, % at 20 µM; hit rate 0.78% among 360,000; in the data active = inhibition above about 26%
CSN deneddyl inh = blocks human CSN-mediated cullin deneddylation. Q92905. Purified CSN, SCF-Nedd8-OG deneddylation, fluorescence polarization. inhibition, % at 12.5 µM. hit rate 0.38% among 360,000;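 active = pattern-corrected inhibition above about 35%, with an unprinted fluorescence ratio check between 0.5 and 1.5, limit read from the data, passing the limit was not always enough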
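Material: purified human Csn5 enzyme expressed in HEK293T cells / Medium: Tris buffer pH 7.5, NaCl, DTT, Tween-20, trehalose, ovalbumin / Compound dosing: 12.5 µM single point / Schedule: 90 min incubation of compound, enzyme and substrate at room temperature / Signal: fluorescence polarization of the substrate / Control set: no-enzyme wells high, enzyme-with-substrate wells low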
Rpn11 block = blocks the human proteasome subunit Rpn11. inhibition, % at 20 µM. hit rate 0.59% among 360,000. human 26S proteasome, Ub4-pepOG fluorescence polarization; 20S core pre-blocked with epoxomicin. O00487;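 active = inhibition at 20 µM, scaled to each plate's controls, above about 33%, limit read from the data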
Target sequence (O00487 whole entry, looked up): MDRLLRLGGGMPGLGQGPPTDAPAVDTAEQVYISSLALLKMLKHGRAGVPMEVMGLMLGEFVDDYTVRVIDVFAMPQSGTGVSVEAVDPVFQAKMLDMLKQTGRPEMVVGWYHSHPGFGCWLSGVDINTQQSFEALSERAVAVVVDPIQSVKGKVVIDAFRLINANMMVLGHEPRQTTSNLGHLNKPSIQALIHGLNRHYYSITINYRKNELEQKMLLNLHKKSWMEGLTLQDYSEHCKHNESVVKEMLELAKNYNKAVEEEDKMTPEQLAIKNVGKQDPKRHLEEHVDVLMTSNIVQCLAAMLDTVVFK
TPT1 inh confirm = confirmation of Candida albicans TPT1 inhibitors | shares compounds with TPT1 inh | recombinant caTPT1, fluorescence polarization, RNase T1 coupled | inhibition, % at 5 µM | hit rate 74% among 2,400;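 active = inhibition above the primary screen limit, the mean inhibition of all tested compounds plus 3 SD, cut at about 25% in these data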
RNase T1 counter = blocks Aspergillus oryzae RNase T1, a TPT1 counter-screen; AID 2153; inhibition, % at 5 µM; hit rate 83% among 2,400; RNase T1 cleavage, fluorescence polarization, 1536-well; shares compounds with TPT1 inh;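 active = inhibition above the solvent-only control well mean plus 3 SD, limit set per screening run, cut at about 23% in these data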;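 also: inhibitors block cleavage so intact labeled substrate keeps polarization high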
Target sequence (P00651 whole entry, looked up): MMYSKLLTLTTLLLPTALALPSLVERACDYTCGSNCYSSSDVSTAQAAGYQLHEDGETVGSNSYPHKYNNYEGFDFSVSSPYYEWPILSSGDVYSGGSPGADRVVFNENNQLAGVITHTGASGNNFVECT
PP1 inh confirm = confirmation of human PP1 phosphatase inhibitors; hit rate 52% among 1,900; shares compounds with PP1 counter; inhibition, % at 6.7 µM; AID 2358; purified PP1alpha, OMFP substrate fluorescence;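 active = mean PP1 inhibition above a set limit taken from the earlier primary screen, cut at about 15% in these data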
PP5 counter = PP5 phosphatase inhibition, counter-screen for PP1 inhibitors | shares compounds with PP1 counter | purified PP5c, OMFP fluorescence | inhibition, % at 6.7 µM | hit rate 4% among 1,900 | AID 2360;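 active = mean PP5 inhibition over triplicate wells above about 9.5% taken from the earlier PP1 screen, limit read from the data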
Rpn11 confirm = Rpn11 inhibition confirmation, single concentration | shares compounds with Rpn11 block | purified human 26S proteasome, Ub4-pepOG fluorescence polarization; proteasome pretreated with epoxomicin | inhibition, % at 20 µM | hit rate 29% among 1,900
MMP-2 counter-1 = counter-screen for RPN11 inhibitors: inhibition of human MMP-2 | inhibition, % at 20 µM | shares compounds with Rpn11 block | recombinant MMP-2, FRET peptide cleavage fluorescence | hit rate 4% among 1,900;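 also: human MMP-2 activated beforehand with APMA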
Thrombin inh = blocks bovine thrombin, flagging nonselective RPN11 hits. shares compounds with Rpn11 block. bovine thrombin cleavage of Ub4-pepOG, fluorescence polarization. inhibition, % at 20 µM. hit rate 13% among 1,900. AID 602333;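 active = mean inhibition at least 40% at 20 µM, or signal 3 deviations below plate average, so some actives read negative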
NadD conf = NadD (S. aureus) inhibition, single concentration confirmation | shares compounds with NadD inh | purified S. aureus NadD, colorimetric enzyme assay | inhibition, % at 20 µM | hit rate 13% among 2,000 | AID 624309; in the data active = inhibition mostly above about 42%, no sharp cut-off; inactive = mostly below about 42%
CSN deneddyl val = Csn5 (human) deneddylation inhibition, single-concentration validation. hit rate 62% among 540. Csn5 deneddylation of SCF-Nedd8OG, fluorescence polarization, 90 min. inhibition, % at 16.6 µM. shares compounds with CSN deneddyl inh; in the data active = inhibition above about 50%
MMP-2 counter-2 = counter-screen for CSN deneddylation inhibitors: human MMP-2 inhibition; inhibition, % at 16.6 µM; hit rate 33% among 540; recombinant MMP-2, FRET substrate fluorescence, 60 min; shares compounds with CSN deneddyl inh;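 active = corrected plate-normalized z-score of 5 or more, or -5 or less, or inhibition of 15% or more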
Thrombin cntr = blocks bovine thrombin in a CSN deneddylation counter-screen; bovine thrombin cleavage of Ub4-pepOG, fluorescence polarization; hit rate 49% among 540; inhibition, % at 16.6 µM; shares compounds with CSN deneddyl inh;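 active = inhibition at or above a set limit, with a fluorescence interference ratio between 0.5 and a set maximum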
Large screens that a line does not name were inactive (follow-up assays come after a bar, where shown). Shown are actives, neighbours in structure and some others; about 2.7% of the full set was active somewhere. Rule as the data show it, unless noted: active = inhibition above about 40%; inactive = the rest.

Cc1ccc(CN2CCNC(=O)C2CC(=O)NC2CCCCCC2)cc1 (centres undefined)	none
N#C/C(=C\c1ccc(N2CCOCC2)o1)C(=O)NCCc1ccccc1	TPT1 inh active, CSN deneddyl inh 98 (not shown: Rpn11 block) | TPT1 inh confirm 181 | RNase T1 counter 171 | CSN deneddyl val active | MMP-2 counter-2 inactive | Thrombin cntr inactive
COC(=O)[C@]12CCCCC=C1N(Cc1ccccc1)C(=O)[C@H](CC(=O)NCCCN1CCCC1=O)C2	none (no result: PP1 counter, TPT1 inh, Rpn11 block)
Cc1cc(/N=C/C=C2/N(C)c3ccccc3C2(C)C)n(CCC#N)n1	none (no result: PP1 counter, TPT1 inh)
O=C(O)C(c1ccccc1)N1C(=O)/C(=C\c2ccc(-c3ccccc3Cl)o2)SC1=S (centres undefined)	PP1 counter 27, TPT1 inh 124, CSN deneddyl inh 92 (not shown: Rpn11 block) | TPT1 inh confirm 128 | RNase T1 counter 130 | PP1 inh confirm 36 | PP5 counter inactive | CSN deneddyl val inactive | MMP-2 counter-2 inactive | Thrombin cntr 94
COc1ccc(N=C2NC(=O)/C(=C/c3ccc(O)c(OC)c3)S2)cc1	TPT1 inh 32, CSN deneddyl inh 37, Rpn11 block 145 | TPT1 inh confirm 44 | RNase T1 counter 52 | Rpn11 confirm 49 | MMP-2 counter-1 inactive | Thrombin inh 68 | CSN deneddyl val 64 | MMP-2 counter-2 inactive | Thrombin cntr 35
O=C(CCN1C(=O)/C(=C\c2ccco2)SC1=S)Nc1ccc(C(=O)O)c(O)c1	TPT1 inh 25, NadD inh 40, CSN deneddyl inh 57, Rpn11 block 70 | TPT1 inh confirm inactive | RNase T1 counter inactive | Rpn11 confirm inactive | MMP-2 counter-1 inactive | Thrombin inh inactive | CSN deneddyl val 72 | MMP-2 counter-2 inactive | Thrombin cntr inactive
CCc1nc2ccc(C(=O)N(C)Cc3ccco3)cn2c1N(CC)Cc1cccc(Br)c1	none (no result: PP1 counter, TPT1 inh)
COc1cc(/C=C2\SC(c3ccc(C)cc3)=NC2=O)ccc1O	HNF4A DNA FP 78, TPT1 inh 80, CSN deneddyl inh 72, Rpn11 block 142 | TPT1 inh confirm 98 | RNase T1 counter 101 | CSN deneddyl val inactive | MMP-2 counter-2 inactive | Thrombin cntr 50
N#C/C(=C\c1ccc(N2CCOCC2)o1)C(=O)NC1CCCCC1	TPT1 inh 163, CSN deneddyl inh 77 (not shown: Rpn11 block) | TPT1 inh confirm 177 | RNase T1 counter 169 | CSN deneddyl val 141 | MMP-2 counter-2 inactive | Thrombin cntr 65
Cc1cccc(-n2ncc(C#N)c2N)c1	none
O=C1/C(=C\c2ccco2)CCC/C1=C\c1ccco1	TPT1 inh 55, CSN deneddyl inh 39 (not shown: Rpn11 block) | TPT1 inh confirm 65 | RNase T1 counter 72 | CSN deneddyl val 66 | MMP-2 counter-2 inactive | Thrombin cntr 53
Cc1ccc(/C=C/c2ccc(N(C)C)cc2)[n+](C)c1	HNF4A DNA FP 89, TPT1 inh 36, CSN deneddyl inh 47 (not shown: Rpn11 block) | TPT1 inh confirm 46 | RNase T1 counter 56 | CSN deneddyl val 40 | MMP-2 counter-2 -92 | Thrombin cntr 68
COc1ccccc1N=C1NC(=O)/C(=C/c2ccc(N(C)C)cc2)S1	TPT1 inh 119, CSN deneddyl inh 41 (not shown: Rpn11 block) | TPT1 inh confirm 131 | RNase T1 counter 125 | CSN deneddyl val 153 | MMP-2 counter-2 -25 | Thrombin cntr 21
COc1cc(C2C(C#N)=C(N)Oc3cc(N(C)C)ccc32)cc2c1OCO2 (centres undefined)	TPT1 inh 100, CSN deneddyl inh 36 (not shown: Rpn11 block) | TPT1 inh confirm 98 | RNase T1 counter 99 | CSN deneddyl val 86 | MMP-2 counter-2 inactive | Thrombin cntr 20
Nc1ccc(-c2nc3ccccc3s2)cn1	none
C=CS(=O)(=O)N(Cc1ccccc1Br)[C@H](CO)CC(C)C	none (no result: PP1 counter, TPT1 inh)
C#CCN1C(=O)S/C(=C/C=C/c2ccc(N(C)C)cc2)C1=O	HNF4A DNA FP 78, TPT1 inh 87, CSN deneddyl inh 59 (not shown: Rpn11 block) | TPT1 inh confirm 77 | RNase T1 counter 81 | CSN deneddyl val 54 | MMP-2 counter-2 -69 | Thrombin cntr 71
CC(C)N1CCc2c(sc(NC(=O)c3ccc(S(=O)(=O)N4CCc5ccccc54)cc3)c2C(N)=O)C1	PP1 counter 17, HNF4A DNA FP 53, TPT1 inh 82, CSN deneddyl inh 47 (not shown: Rpn11 block) | TPT1 inh confirm 84 | RNase T1 counter 93 | MMP-2 counter-2 inactive | Thrombin cntr inactive
CCOc1ccccc1NS(=O)(=O)c1c(C)[nH]c(C)c1C(=O)N1CCCCC1	none
Cc1ccc(NC(=O)CN(C)C(=O)c2cc(-c3ccco3)nc3ccccc23)cc1	PP1 counter 28, TPT1 inh 25, NadD inh 34, CSN deneddyl inh 51 | TPT1 inh confirm inactive | RNase T1 counter inactive | PP1 inh confirm inactive | PP5 counter inactive | NadD conf inactive | MMP-2 counter-2 inactive | Thrombin cntr inactive
